A short description of data set [1]: Half life in human hepatocytes at 5 uM by LCMS/MS analysis. Format: ADME, cell-based, Hepatocyte. The gist of the method:
(§1)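 Incubation in human hepatocytes. […] Values are means of at least three experiments.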

The nature of data set [2]: Intrinsic clearance in human hepatocytes assessed per million cells at 5 uM by LCMS/MS analysis. Format: ADME, cell-based, Hepatocyte. Particulars: read-out: CLH. The gist of the method: as §1
The test system of data set [3] is Mus musculus. Briefly: Toxicity in human A2780 cells xenografted athymic nude mouse assessed as body weight loss at 100 mg/kg, po qd for 5 days a week for 2 weeks. Format: organism-based. Further details: dose 100 mg/kg, route oral. The settings on record: in vivo. Summed up:
(§2)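 Nude mice (female, athymic, 5–6 weeks) carried sc right-flank xenografts of 5 × 10⁶ cells per 100 μL. Oral treatment once daily started 3 days after inoculation.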

A short description of data set [4]: Stability of the compound in aqueous solution at pH 7.4 after 24 hrs. Format: physicochemical. Particulars: buffer, pH 7.4, 24 h. Summed up: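 Stability in aqueous solution at pH 7.4 over 24 h.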
Data set [5] is described as follows: Stability of the compound in aqueous solution at pH 1.2 after 3 hrs. The settings on record: buffer, pH 1.2, 3 h.
The subject of data set [6] is NCI-H460. As to the kind of experiment: Cytotoxicity against human NCI-H460 cells after 24 hrs by SRB assay. Format: functional, cell-based. Particulars: NCI-H460, 24 h. Summed up: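 NCI-H460 cells were grown in RPMI-1640 with L-glutamine, 10% heat-inactivated FCS and 50 μg/mL gentamicin. Cells were seeded at about 10% confluence and allowed to recover for 24 h. They were exposed to varying concentrations for 24 h, washed, then cultured a further 48 h. Surviving cells were measured by SRB. IC50 is the 50% reduction in cell number versus vehicle, from dose–response curve fitting; means of at least three experiments.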
(The SRB assay estimates cell density from bound dye.)

Data set [7] in a line: Cytotoxicity against human HCT116 cells after 24 hrs by SRB assay. Format: functional, cell-based. The settings on record: HCT-116, 24 h. Summed up:
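HCT116 cells were cultured in McCoy's 5A with L-glutamine, 10% heat-inactivated FCS and 50 μg/mL gentamicin. After seeding at about 10% confluence and a 24 h recovery, they received drug for 24 h. Drug was washed out and cells were incubated 48 h more before SRB staining. IC50 is the 50% cell-number reduction versus vehicle, from fitted dose–response curves; means of at least two experiments.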

The target of data set [8] is Histone deacetylase. Briefly: Inhibition of HDAC-mediated tubulin deacetylation in human NCI-H460 cells after 3 hrs by Western blot analysis. Format: cell-based. The gist of the method:
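Cells (NCI-H460) were treated for 3 h with graded concentrations. The cytoplasmic fraction was collected after HNB/1% NP-40 lysis and centrifugation of nuclei at 2000g. This fraction was resolved by SDS-PAGE and probed for acetylated α-tubulin against α-tubulin and β-actin. Bands were detected by ECL and quantified by densitometry after normalization; IC50 fitted; means of at least two experiments.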
Background: In western blotting, separated proteins are transferred to a membrane and probed.

Data set [9] addresses Histone deacetylase. As to the kind of experiment: Inhibition of HDAC-mediated histone H4 deacetylation in human NCI-H460 cells after 3 hrs by Western blot analysis. Format: cell-based. The gist of the method: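 NCI-H460 cells were plated the day before and treated 3 h across a dose range. Cells were washed with DPBS containing 5 mM NaB and lysed in HNB buffer with 1% NP-40. Histones were acid-extracted from nuclei with 0.4 equiv/L H2SO4 and precipitated with acetone. Blots were probed for acetyl-H4 against total H4. Read-out was ECL and densitometry after normalization; IC50 fitted; means of at least two experiments.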

Data set [10] in a line: Efflux ratio of permeability from apical to basolateral side to basolateral to apical side of human Caco2 cells. Format: ADME, cell-based. Particulars: caco-2. The gist of the method: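 Caco-2 monolayers; the efflux ratio is flux in the apical-to-basolateral direction over flux in the basolateral-to-apical direction. Means of at least three experiments.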
Background: Passage across Caco-2 layers is used to estimate intestinal permeability.

Data set [11] is described as follows: Efflux ratio of permeability from apical to basolateral side to basolateral to apical side of human Caco2 cells in presence of digoxin. Format: ADME, cell-based. The settings on record: caco-2. Summed up:
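Caco-2 AB/BA flux ratio measured with digoxin coincubated with test and reference compounds. Means of at least three experiments.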

Data set [12] can be described thus: Antitumor activity against human HCT116 cells xenografted in athymic nude mouse assessed as tumor volume inhibition at 60 mg/kg, po qd for 5 days a week for 3 weeks. Format: functional. Particulars: HCT-116. The gist of the method:
(§3)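 Female athymic nude mice, 5–6 weeks old, were inoculated sc in the right flank with 5 × 10⁶ exponentially growing tumor cells per 100 μL. Oral dosing once daily began 3 days after tumor injection, in Solutol HS15 diluted 1/20 in water. Tumor volume inhibition was calculated as TVI% = 100 − [(mean TV treated/mean TV control) × 100].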

The subject of data set [13] is A2780. Briefly: Antitumor activity against human A2780 cells xenografted in athymic nude mouse assessed as tumor volume inhibition at 60 mg/kg, po qd for 5 days a week for 3 weeks. Format: functional. The settings on record: in the assay text read “for 2 weeks” for “for 3 weeks”. The gist of the method: as §3
Data set [14] has as its system Mus musculus. Briefly: Toxicity in human HCT116 cells xenografted athymic nude mouse assessed as body weight loss at 60 mg/kg, po qd for 5 days a week for 3 weeks. Format: organism-based, HCT-116. Further details: dose 60 mg/kg, route oral. The settings on record: in vivo. The gist of the method: as §2
Data set [15] deals with Mus musculus. As to the kind of experiment: Toxicity in human A2780 cells xenografted athymic nude mouse assessed as body weight loss at 60 mg/kg, po qd for 5 days a week for 3 weeks. Format: organism-based. Further details: dose 60 mg/kg, route oral. The settings on record: in vivo, in the assay text read “for 2 weeks” for “for 3 weeks”. The gist of the method:
as §2

Data set [16] in a line: Solubility of the compound in Solutol HS15.

What is called half-life is how long it takes for the measured level to halve. In data set [1], `O=C(CCCCCCC(=O)Nc1ccccc1)NO` [VORINOSTAT] showed a half-life at 5 µM of 47.5 min. Besides, the hepatocyte CLint at 5 µM in data set [2] stood at 14.7 µL/min/1e6 cells. Besides, the Activity in [3] turned out to be 4%. The Stability entry in data set [4] and in data set [5] was “Stable” each time.

In general, IC50 refers to the concentration that inhibits the measured activity by half. A high value points to weaker potency in that assay. One may read the inhibition in vivo as the change of the read-out against control, counted positive when it falls. Broadly, the solubility is the dissolved amount per volume that the medium holds. Read a high solubility as a readily soluble substance. On to `CC(=O)SCCCCC[C@H](NC(=O)[C@H]1CCC(=O)N1)C(=O)Nc1ccccc1`, for which the IC50 came out at 70 nM in data set [6], 75 nM in data set [7], 200 nM in data set [8] and 5 nM in data set [9]. Further, the half-life at 5 µM in data set [1] is 2.7 min. For the same compound, in data set [2], the hepatocyte CLint at 5 µM worked out at 252 µL/min/1e6 cells. The figures for the Ratio in [10] and in data set [11] were 6.9 and 4.2, respectively. Moreover, the inhibition in vivo at 60 mg/kg is 62% in data set [12] and 89% in data set [13]. Besides, the Activity in data set [14] worked out at 1%; in data set [15] it was 7%. This compound gave a solubility in data set [16] above 10000 µg/mL.

For the origin of these results see ChEMBL document CHEMBL3352570, “ST7612AA1, a thioacetate-ω(γ-lactam carboxamide) derivative selected from a novel generation of oral HDAC inhibitors” (J Med Chem, 2014).
